Reference: ChEMBL document CHEMBL1649062, “Integration of lead optimization with crystallography for a membrane-bound ion channel target: discovery of a new class of AMPA receptor positive allosteric modulators” (J Med Chem, 2011)
Values after ≈ are worked out from the molar mass of the structure shown. Active and inactive are the calls of the source.

What was measured:
Rattus norvegicus [1] = assay: Neurotoxicity in Lister Hooded rat assessed proconvulsant effect at 150 mg/kg, ip by MEST test; type: toxicity, organism-based; parameters: dose 150 mg/kg, route intraperitoneal; details: in vivo
In short: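 Male Lister Hooded rats pretreated with compound, saline vehicle or picrotoxin 30 min before corneal electroshock (CC50 about 60–70 mA, 0.1 ms); tonic and tonic-clonic seizure threshold scored; brain concentrations taken from satellite rats sampled right after testing.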

[2] = Kinetic solubility of the compound in phosphate buffered saline of pH 7.4; type: physicochemical
In short: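 Kinetic solubility: 10 mM DMSO stock, 5 μL diluted to 100 μL with pH 7.4 phosphate-buffered saline, equilibrated 1 h at room temperature, filtered, filtrate quantified by calibrated flow-injection chemiluminescent nitrogen detection.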

in vivo = details: rat, brain and blood, po, 3 mg/kg
[3] = Plasma protein binding in rat at 3 mg/kg, po; type: ADME, organism-based; parameters: dose 3 mg/kg, route oral; details: read-out: PPB (converted)
[4] = Apparent permeability of the compound; type: ADME; details: not told
In short: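 Artificial membrane permeability: donor holds 10 mM sample in pH 7.05 phosphate buffer with 0.5% hydroxypropylcyclodextrin. Membrane is 1.8% phosphatidylcholine and 1% cholesterol in decane. Donor and acceptor concentrations measured by LCMS after 3 h at room temperature; permeability expressed in nm/s.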

Glutamate receptor 2 [5] = target: T1, Glutamate receptor 2 (Homo sapiens, UniProt P42262); assay: Allosteric modulation of human recombinant GluA2 receptor flip isoform expressed in HEK293 cells assessed as potentiation of glutamate-induced calcium influx by Fluo-4/FLIPR method relative to cyclothiazide; type: cell-based
In short: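 Stable GluA2 flip (unedited) cells seeded to confluence 2-3 days before assay; washed in HEPES buffer (145 NaCl, 5 KCl, 2 CaCl2, 1 MgCl2, 5.5 glucose, pH 7.3), loaded with 2 μM Fluo4-AM 60 min at room temperature. FLIPR dual addition: compound 5 min before 100 μM glutamate; fluorescence rise expressed against maximal cyclothiazide response, fitted pEC50 and Asym max; n ≥ 3.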

Brain [6] = assay: Brain tissue binding in rat at 3 mg/kg, po; type: ADME, organism-based; parameters: dose 3 mg/kg, route oral; details: in vivo
[7] = Distribution coefficient, log D of the compound; type: physicochemical; details: octanol/water
[8] = (§1) AUC ( 0 to t) in rat at 3 mg/kg, po; type: ADME, organism-based, Plasma; parameters: dose 3 mg/kg, route oral; details: plasma
Rattus norvegicus [9] = assay: Cognitive enhancing effect in Wistar rat assessed as reversal of scopolamine-induced amnesic deficit at 10 to 30 mg/kg, ip by passive avoidance test
Glutamate receptor 2 [10] = target: T1, Glutamate receptor 2; assay: Allosteric modulation of human recombinant GluA2 receptor flip isoform expressed in HEK293 cells assessed as potentiation of glutamate-induced calcium influx by Fluo-4/FLIPR method; type: cell-based
In short: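 Stable GluA2 flip (unedited) cell line grown in DMEM/F12 with 10% FBS and seeded to confluence 2-3 days before use. Cells washed in HEPES buffer (pH 7.3) and loaded with 2 μM Fluo-4 AM for 60 min at room temperature. On FLIPR, compound was added 5 min before 100 μM glutamate. pEC50 and asymptotic maximum are relative to the maximal response to cyclothiazide, n ≥ 3.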

Brain [11] = assay: Drug level in Lister Hooded rat assessed per gram of tissue at 150 mg/kg, ip; type: ADME, organism-based; parameters: dose 150 mg/kg, route intraperitoneal; details: in vivo
In short: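 Male Lister Hooded rats pretreated 30 min before the maximal electroshock threshold test with compound or saline vehicle; picrotoxin served as positive control. Corneal current applied, CC50 about 60-70 mA, 0.1 ms. Brain levels measured in satellite rats sampled immediately after testing.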

[12] = Inhibition of human CYP450 by fluorescence assay; type: ADME
In short: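 Recombinant human CYP1A2, 2C9, 2C19, 2D6 and 3A4 bactosomes (0.1 mg/mL protein) preincubated 10 min at 37 °C in 50 mM potassium phosphate pH 7.4 with test compound (0.1–10 μM, methanol 3–4.5% final) and fluorogenic probe: ethoxyresorufin 0.5 μM (1A2), FCA 50 μM (2C9), BMC 10 μM (2C19), MMC 10 μM (2D6), DEF 1 μM or 7-BQ 25 μM (3A4). NADPH-regenerating system added; fluorescent metabolite read 10 min; rate as % control; IC50 fitted; triplicate.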

[13] = Clearance in rat at 3 mg/kg, po; type: ADME, organism-based; parameters: dose 3 mg/kg, route oral; details: in vivo
In short: (§2)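 Rats dosed orally at 3 mg/kg; blood sampled via the hepatic portal vein and heart. Estimated clearance derived from in vivo hepatic extraction, taking rat liver blood flow as 85 (mL/min)/kg.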

[14] = Cmax in rat at 3 mg/kg, po; type: ADME, organism-based; parameters: dose 3 mg/kg, route oral; details: in vivo
Brain [15] = assay: Drug level in Lister Hooded rat assessed per gram of tissue at 3 mg/kg, ip; type: ADME, organism-based; parameters: dose 3 mg/kg, route intraperitoneal; details: in vivo
In short: (§3)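 Male Lister Hooded rats (n = 9-12/group) tested for reversal of a 24 h delay-induced deficit in novel object recognition. Significant doses flagged. Brain concentrations measured in the study animals at the end of the test.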

[16] = Distribution coefficient, log D of the compound at pH 7.4; type: physicochemical; details: octanol/water
Rattus norvegicus [17] = assay: Cognitive enhancing effect in Wistar rat assessed as reversal of scopolamine-induced amnesic deficit at 30 mg/kg, ip by passive avoidance test
Cytochrome P450 3A4 = Cytochrome P450 3A4 (Homo sapiens, UniProt P08684); assay: Inhibition of human CYP3A4 by fluorescence assay; type: ADME
In short: (§4)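 Recombinant human CYP bactosomes (0.1 mg/mL) in 50 mM potassium phosphate pH 7.4, preincubated 10 min at 37 °C with test compound (0.1-10 μM, 7 concentrations) and fluorogenic substrate. Substrates: ethoxyresorufin 0.5 μM (1A2), FCA 50 μM (2C9), BMC 10 μM (2C19), MMC 10 μM (2D6), DEF 1 μM or 7-BQ 25 μM (3A4). Reaction started with NADPH regenerating system; metabolite formation read over 10 min. IC50 from percent of control rate; miconazole control; triplicate.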

Brain [18] = assay: Drug level in Lister Hooded rat assessed per gram of tissue at 10 mg/kg, ip; type: ADME, organism-based; parameters: dose 10 mg/kg, route intraperitoneal; details: in vivo; in short: as §3
[19] = AUC (0 to t) in rat blood at 3 mg/kg, po; type: ADME, organism-based; parameters: dose 3 mg/kg, route oral; details: whole blood
Brain [20] = assay: Drug level in Lister Hooded rat assessed per gram of tissue at 1 mg/kg, ip; type: ADME, organism-based; parameters: dose 1 mg/kg, route intraperitoneal; details: in vivo; in short: as §3
[21] = Cmax in rat blood at 3 mg/kg, po; type: ADME, organism-based; parameters: dose 3 mg/kg, route oral; details: whole blood
Brain [22] = assay: Drug level in Lister Hooded rat assessed per gram of tissue at 0.3 mg/kg, ip; type: ADME, organism-based; parameters: dose 0.3 mg/kg, route intraperitoneal; details: in vivo; in short: as §3
[23] = Blood Clearance in rat at 3 mg/kg, po; type: ADME, organism-based; parameters: dose 3 mg/kg, route oral; details: whole blood; in short: as §2
Cytochrome P450 2D6 = Cytochrome P450 2D6 (Homo sapiens, UniProt P10635); assay: Inhibition of human CYP2D6 by fluorescence assay; type: ADME; in short: as §4
Cytochrome P450 1A2 = target: T2, Cytochrome P450 1A2 (Homo sapiens, UniProt P05177); assay: Inhibition of human CYP1A2 by fluorescence assay; type: ADME; in short: as §4
T2 sequence (P05177 whole entry): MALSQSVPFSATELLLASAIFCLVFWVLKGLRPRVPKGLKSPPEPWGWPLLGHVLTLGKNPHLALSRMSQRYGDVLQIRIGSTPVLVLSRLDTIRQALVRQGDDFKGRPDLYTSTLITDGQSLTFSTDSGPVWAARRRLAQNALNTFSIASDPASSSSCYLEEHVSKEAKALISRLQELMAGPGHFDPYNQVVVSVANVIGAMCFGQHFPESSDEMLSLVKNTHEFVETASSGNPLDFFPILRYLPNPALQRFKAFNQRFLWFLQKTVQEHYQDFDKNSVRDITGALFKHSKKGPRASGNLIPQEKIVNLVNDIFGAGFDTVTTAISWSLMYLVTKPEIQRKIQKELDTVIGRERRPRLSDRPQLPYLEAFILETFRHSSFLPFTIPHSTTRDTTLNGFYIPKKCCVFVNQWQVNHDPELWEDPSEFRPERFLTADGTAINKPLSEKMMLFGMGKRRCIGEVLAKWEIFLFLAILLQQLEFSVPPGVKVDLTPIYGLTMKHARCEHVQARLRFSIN

Cytochrome P450 2C19 = Cytochrome P450 2C19 (Homo sapiens, UniProt P33261); assay: Inhibition of human CYP2C19 by fluorescence assay; type: ADME; in short: as §4
Cytochrome P450 2C9 = Cytochrome P450 2C9 (Homo sapiens, UniProt P11712); assay: Inhibition of human CYP2C9 by fluorescence assay; type: ADME; in short: as §4
Rattus norvegicus [24] = assay: as §1; type: ADME, organism-based, Plasma; parameters: dose 3 mg/kg, route oral; details: in vivo

Cytochrome P450 2D6, sequence (P10635 whole entry): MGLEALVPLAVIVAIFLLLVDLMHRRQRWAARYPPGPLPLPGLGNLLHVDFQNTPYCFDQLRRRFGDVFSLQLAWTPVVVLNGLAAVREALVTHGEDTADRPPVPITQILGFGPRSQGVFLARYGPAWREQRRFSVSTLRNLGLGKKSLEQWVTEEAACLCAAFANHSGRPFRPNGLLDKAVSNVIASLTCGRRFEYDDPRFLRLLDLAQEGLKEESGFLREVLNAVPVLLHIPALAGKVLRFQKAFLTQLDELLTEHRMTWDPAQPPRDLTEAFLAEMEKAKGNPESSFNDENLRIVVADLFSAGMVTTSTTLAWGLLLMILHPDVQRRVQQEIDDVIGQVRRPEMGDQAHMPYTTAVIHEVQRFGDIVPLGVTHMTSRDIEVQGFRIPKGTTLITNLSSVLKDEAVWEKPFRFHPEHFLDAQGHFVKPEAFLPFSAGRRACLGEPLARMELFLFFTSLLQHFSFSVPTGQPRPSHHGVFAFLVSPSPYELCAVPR
T1 sequence (P42262 whole entry, canonical isoform): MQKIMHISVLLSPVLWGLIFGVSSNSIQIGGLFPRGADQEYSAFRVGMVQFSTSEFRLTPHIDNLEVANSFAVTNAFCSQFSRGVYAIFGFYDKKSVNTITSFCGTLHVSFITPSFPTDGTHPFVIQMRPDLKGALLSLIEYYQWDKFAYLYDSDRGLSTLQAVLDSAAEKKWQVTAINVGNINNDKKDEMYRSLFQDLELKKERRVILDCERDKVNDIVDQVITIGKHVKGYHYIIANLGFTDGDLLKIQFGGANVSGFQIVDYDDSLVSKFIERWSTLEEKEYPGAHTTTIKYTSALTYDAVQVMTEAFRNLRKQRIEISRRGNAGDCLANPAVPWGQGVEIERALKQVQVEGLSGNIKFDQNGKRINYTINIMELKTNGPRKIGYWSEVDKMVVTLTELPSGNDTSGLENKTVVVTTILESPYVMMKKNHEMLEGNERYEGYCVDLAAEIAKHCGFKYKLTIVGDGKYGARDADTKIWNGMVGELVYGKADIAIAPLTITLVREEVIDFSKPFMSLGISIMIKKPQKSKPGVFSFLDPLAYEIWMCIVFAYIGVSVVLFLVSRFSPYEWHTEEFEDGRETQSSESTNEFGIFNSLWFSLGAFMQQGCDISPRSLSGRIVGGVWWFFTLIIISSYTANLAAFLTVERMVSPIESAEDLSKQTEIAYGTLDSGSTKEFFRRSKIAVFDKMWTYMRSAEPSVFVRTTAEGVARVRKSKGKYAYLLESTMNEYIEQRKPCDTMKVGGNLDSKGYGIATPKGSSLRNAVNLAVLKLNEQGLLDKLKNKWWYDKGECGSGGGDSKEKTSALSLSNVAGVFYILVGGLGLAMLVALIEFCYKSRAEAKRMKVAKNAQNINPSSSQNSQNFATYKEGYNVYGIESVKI
Cytochrome P450 2C9, sequence (P11712 whole entry): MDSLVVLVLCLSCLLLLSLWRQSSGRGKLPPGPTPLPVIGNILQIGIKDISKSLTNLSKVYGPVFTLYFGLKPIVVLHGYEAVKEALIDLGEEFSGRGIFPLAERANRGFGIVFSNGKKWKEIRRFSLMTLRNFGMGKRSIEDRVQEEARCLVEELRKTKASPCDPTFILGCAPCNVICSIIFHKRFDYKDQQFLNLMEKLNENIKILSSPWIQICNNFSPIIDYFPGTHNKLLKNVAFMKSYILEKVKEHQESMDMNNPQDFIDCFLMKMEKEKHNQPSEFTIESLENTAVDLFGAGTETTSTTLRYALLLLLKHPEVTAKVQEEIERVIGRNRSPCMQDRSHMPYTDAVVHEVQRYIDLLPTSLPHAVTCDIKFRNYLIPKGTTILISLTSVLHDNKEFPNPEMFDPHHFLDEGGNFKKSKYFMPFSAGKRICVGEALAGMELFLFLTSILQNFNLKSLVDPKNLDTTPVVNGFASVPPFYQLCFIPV
Cytochrome P450 3A4, sequence (P08684 whole entry): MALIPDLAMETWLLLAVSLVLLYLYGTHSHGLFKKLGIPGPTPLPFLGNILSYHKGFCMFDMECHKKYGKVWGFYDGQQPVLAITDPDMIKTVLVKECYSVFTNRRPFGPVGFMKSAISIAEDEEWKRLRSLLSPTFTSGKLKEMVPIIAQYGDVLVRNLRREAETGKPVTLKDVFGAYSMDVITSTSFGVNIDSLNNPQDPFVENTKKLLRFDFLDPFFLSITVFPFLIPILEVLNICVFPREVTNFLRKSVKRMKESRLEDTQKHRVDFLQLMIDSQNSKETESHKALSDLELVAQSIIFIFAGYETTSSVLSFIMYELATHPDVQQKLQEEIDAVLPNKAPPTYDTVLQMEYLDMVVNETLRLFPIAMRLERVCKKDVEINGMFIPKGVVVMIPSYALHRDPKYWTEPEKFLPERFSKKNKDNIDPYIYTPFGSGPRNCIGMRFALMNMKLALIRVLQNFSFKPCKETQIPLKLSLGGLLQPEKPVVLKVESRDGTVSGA
Cytochrome P450 2C19, sequence (P33261 whole entry): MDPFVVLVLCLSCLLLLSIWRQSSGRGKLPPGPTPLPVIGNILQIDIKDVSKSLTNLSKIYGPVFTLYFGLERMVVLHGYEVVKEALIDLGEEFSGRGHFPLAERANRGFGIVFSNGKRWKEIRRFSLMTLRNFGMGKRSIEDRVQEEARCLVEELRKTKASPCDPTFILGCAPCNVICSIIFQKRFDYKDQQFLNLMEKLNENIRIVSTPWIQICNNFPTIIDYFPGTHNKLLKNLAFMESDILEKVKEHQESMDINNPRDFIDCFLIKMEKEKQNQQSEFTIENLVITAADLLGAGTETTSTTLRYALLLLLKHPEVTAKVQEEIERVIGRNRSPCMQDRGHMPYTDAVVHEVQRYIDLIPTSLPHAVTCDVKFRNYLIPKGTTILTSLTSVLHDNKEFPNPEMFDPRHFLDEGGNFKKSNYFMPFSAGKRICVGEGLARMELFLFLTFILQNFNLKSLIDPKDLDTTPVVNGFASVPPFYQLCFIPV

Row | SMILES | Activity (Rattus norvegicus [1]) | solubility kinetic [2] | Kp (in vivo) | fraction unbound [3] | Papp [4] | Activity (Glutamate receptor 2 [5]) | Brain tissue binding (% bound) (Brain [6]) | logD [7] | EC50 (Glutamate receptor 2 [10]) | Drug uptake (Brain [11]) | Cmax [14] | logD [16] | IC50 (Cytochrome P450 3A4) | AUC(0-t) [19] | Cmax [21] | CL/F [23] | IC50 (Cytochrome P450 2D6) | IC50 (Cytochrome P450 1A2) | IC50 (Cytochrome P450 2C19) | IC50 (Cytochrome P450 2C9) | other results
1 | O=C(c1ccc(-n2nc(C(F)(F)F)c3c2CCCC3)cc1)N1CCOCC1 | Non-toxic | 123 µg/mL (≈ 324 µM) | 1.2 | 0.026 | 45.5 ×10⁻⁶ cm/s | 81% | 96.8% | 3.1 | > 20 µM | 7168 ng/g | 586 ng/mL | – | – | – | – | – | – | – | – | – | AUC(0-t) [8]: 1980 ng·h/mL; Activity (Rattus norvegicus [9]): inactive; IC50 [12]: > 10 µM; CL/F [13]: 14 mL/min/kg
2 | O=C1CCCN1Cc1c(F)cc(-n2nc(C(F)(F)F)c3c2CCOC3)cc1F | Non-toxic | 207 µg/mL (≈ 516 µM) | – | 0.064 | 47 ×10⁻⁶ cm/s | 120% | 96.3% | – | 20 µM | 8988 ng/g | – | 2.5 | > 10 µM | 481 ng·h/mL | 76 ng/mL | 22 mL/min/kg | > 10 µM | > 10 µM | > 10 µM | > 10 µM | Drug uptake (Brain [15]): 386 ng/g; Activity (Rattus norvegicus [17]): Active; Drug uptake (Brain [18]): 1413 ng/g; Drug uptake (Brain [20]): 79 ng/g; Drug uptake (Brain [22]): 22 ng/g
3 | CN1CCc2c(C(F)(F)F)nn(-c3ccc(CN4CCCC4=O)cc3)c2C1 | – | 93 µg/mL (≈ 246 µM) | – | 0.142 | 43 ×10⁻⁶ cm/s | 102% | 63% | – | 39.8 µM | – | – | 2 | > 10 µM | 294 ng·h/mL | 131 ng/mL | 22 mL/min/kg | > 10 µM | > 10 µM | > 10 µM | > 10 µM | –
4 | CN(C)C(=O)c1ccc(-n2nc(C(F)(F)F)c3c2CCCC3)cc1 | – | 138 µg/mL (≈ 409 µM) | 1.3 | 0.048 | – | 94% | 98.2% | 3 | 25.1 µM | – | 50 ng/mL | – | – | – | – | – | 6 µM | – | – | – | AUC (Rattus norvegicus [24]): 78 ng·h/mL
